The text below walks through data of ChEMBL document CHEMBL4043182, “On the synthesis of quinone-based BODIPY hybrids: New insights on antitumor activity and mechanism of action in cancer cells” (Bioorg Med Chem Lett, 2017).

Data set [1] deals with HCT-116. Put plainly: Cytotoxicity against human HCT116 cells after 24 hrs in presence of GSH-OEt by MTT assay. The conditions noted are these: HCT-116, 24 h. The data set is classed as functional, cell-based. The procedure, abridged: (§1)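 24 h MTT exposure (0.04–40.92 µM in 0.1% DMSO), with or without co-treatment with GSH ethyl ester (15 mM) to gauge the ROS contribution. MTT was 0.5 mg/mL for 3 h, with formazan dissolved in DMSO and absorbance at 595 nm expressed as % of control. Triplicate, repeated at least three times.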

Data set [2] has as its system SF-295. Put plainly: Cytotoxicity against human SF295 cells after 24 hrs in absence of GSH-OEt by MTT assay. The data set is classed as functional, cell-based. Particulars: SF-295, 24 h. In a few lines:
as §1

A further data set deals with SW-620. The data set can be described thus: Antiproliferative activity against human SW620 cells after 72 hrs by MTT assay. The conditions noted are these: SW-620, 72 h. Type of data set: functional, cell-based. In a few lines:
(§2)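 MTT reduction: cancer lines plated at 0.7×10^5 to 0.3×10^6 cells/well, V79 and L929 fibroblasts at 0.5×10^5 cells/well. Compounds in DMSO (0.1%) were given for 24 h at 0.04–40.92 µM or 72 h at 0.04–8.19 µM. Fresh medium with 0.5 mg/mL MTT was added for 3 h, then formazan was dissolved in DMSO and read at 595 nm as % of control. IC50 came from nonlinear regression with 95% CI. Doxorubicin (0.001–1.06 µM) was the positive control. Triplicate, ≥3 repeats.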
For orientation: Tetrazolium dyes change colour on reduction, which living cells bring about.

For data set [3], the system named is HCT-116. The data set can be described thus: Induction of oxidative stress in human HCT116 cells assessed as total GSH levels at 5 uM treated 24 hrs post NAC addition measured after 24 hrs by spectrophotometric analysis (reference value: 3.74 +/- 0.55 microg/mg). Type of data set: functional.
Data set [4] concerns SF-295. Put plainly: Geno-toxicity in human SF295 cells assessed as induction of DNA damage at 2.5 to 10 uM after 24 hrs in absence of NAC by alkaline comet assay. The data set is classed as functional, cell-based. In a few lines:
(§3)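 Alkaline comet assay after 24 h at 2.5, 5 and 10 µM, with or without 24 h pretreatment with 5 mM NAC. Cells were trypsinized and embedded in 0.75% low-melting agarose, then lysed at pH 10, 4 °C, ≥1 h. DNA was unwound 20 min at pH >13 and electrophoresed 20 min at 25 V, 300 mA (0.86 V/cm), then stained with ethidium bromide. 100 cells (2 slides) were scored in classes 0–4 for a damage index. Mean ± SEM, three independent experiments in triplicate.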

The subject of data set [5] is PC-3. The data set can be described thus: Induction of oxidative stress in human PC3 cells assessed as GSH to GSSG ratio at 5 uM treated 24 hrs post NAC addition measured after 24 hrs by spectrophotometric analysis (reference value: 2.69 +/- 0.21 microg/mg). Type of data set: functional. The procedure, abridged: (§4)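 Cells were pretreated 24 h with 5 mM NAC, then exposed 24 h to test compound at 5 µM. Controls received 0.1% DMSO. Extracts were prepared by sonication and HClO4 precipitation, then neutralized with KOH. Total glutathione was read by DTNB/glutathione reductase/NADPH rate at 412 nm. GSSG was measured after 4-vinylpyridine (0.1%, 1 h, RT) and GSH derived by difference. Values are normalized to protein, triplicates, three independent runs.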

A further data set relates to MDA-MB-435. Put plainly: Antiproliferative activity against human MDA-MB-435 cells after 72 hrs by MTT assay. The data set is classed as functional, cell-based. Particulars: MDA-MB-435, 72 h. In a few lines: as §2
The test system of data set [6] is SF-295. The data set can be described thus: Induction of oxidative stress in human SF295 cells assessed as total GSSG levels at 5 uM after 24 hrs by spectrophotometric analysis (reference value: 1.31 +/- 0.55 microg/mg). The data set is classed as functional.
Data set [7] deals with L929. The data set can be described thus: Antiproliferative activity against mouse L929 cells after 72 hrs by MTT assay. Type of data set: cell-based. The conditions noted are these: L929, 72 h. The procedure, abridged: as §2
In the next data set the test system is V79. The data set can be described thus: Antiproliferative activity against chinese hamster V79 cells after 72 hrs by MTT assay. Type of data set: cell-based. The conditions noted are these: Cricetulus griseus, V79, 72 h. The procedure, abridged: as §2
The test system of data set [8] is L929. Put plainly: Geno-toxicity in mouse L929 cells assessed as induction of DNA damage at 2.5 to 10 uM after 24 hrs in absence of NAC by alkaline comet assay. The data set is classed as cell-based. The conditions noted are these: l929, 24 h. The procedure, abridged:
as §3

In data set [9] the test system is PC-3. The data set can be described thus: Induction of oxidative stress in human PC3 cells assessed as total intracellular thiol levels at 5 uM after 24 hrs by spectrophotometric analysis (reference value: 4.23 +/- 0.75 microg/mg). Type of data set: functional.
Data set [10] concerns HCT-116. Put plainly: Cytotoxicity against human HCT116 cells after 24 hrs in absence of GSH-OEt by MTT assay. Type of data set: functional, cell-based. Particulars: HCT-116, 24 h. The procedure, abridged:
as §1

For data set [11], the system named is HCT-116. Put plainly: Induction of oxidative stress in human HCT116 cells assessed as total GSH levels at 5 uM after 24 hrs by spectrophotometric analysis (reference value: 3.74 +/- 0.55 microg/mg). The data set is classed as functional.
In data set [12] the test system is PC-3. Put plainly: Cytotoxicity against human PC3 cells after 24 hrs in absence of GSH-OEt by MTT assay. The data set is classed as functional, cell-based. Particulars: PC-3, 24 h. In a few lines:
as §1

The subject of data set [13] is HCT-116. Put plainly: Induction of oxidative stress in human HCT116 cells assessed as GSH to GSSG ratio at 5 uM treated 24 hrs post NAC addition measured after 24 hrs by spectrophotometric analysis (reference value: 3.09 +/- 0.33 microg/mg). Type of data set: functional.
Data set [14] is described as follows: Selective index, ratio of IC50 for chinese hamster V79 cells to IC50 for human HCT116 cells. In a few lines:
(§5)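 Selectivity index is the ratio of the IC50 in a non-cancer murine line (V79 or L929) to the IC50 in the cancer line. […] MTT was 0.5 mg/mL for 3 h, formazan dissolved in DMSO and read at 595 nm as % of control. IC50s were derived by nonlinear regression; triplicate, at least three repeats.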

The subject of data set [15] is HCT-116. The data set can be described thus: Induction of oxidative stress in human HCT116 cells assessed as total GSSG levels at 5 uM after 24 hrs by spectrophotometric analysis (reference value: 1.19 +/- 0.37 microg/mg). Type of data set: functional.
Data set [16] has as its system SF-295. Put plainly: Induction of oxidative stress in human SF295 cells assessed as GSH to GSSG ratio at 5 uM treated 24 hrs post NAC addition measured after 24 hrs by spectrophotometric analysis (reference value: 2.34 +/- 0.56 microg/mg). Type of data set: functional. In a few lines: as §4
The subject of data set [17] is SF-295. The data set can be described thus: Induction of lipid peroxidation in human SF295 cells assessed as increase in MDA levels at 2.5 to 10 uM after 24 hrs in absence of NAC by TBARS assay. The data set is classed as functional, cell-based. The procedure, abridged:
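TBARS: cells were exposed 24 h, with or without 24 h prior 5 mM NAC, and lysed in Tris-HCl. Lysate was heated with TCA/0.25 M HCl and 6.7 mg/mL TBA for 15 min at 100 °C, centrifuged, and read at 532 nm. Hydrolyzed tetramethoxypropane served as standard, with values normalized to protein. H2O2 (10 µM) was the positive control. Three independent experiments in triplicate; ANOVA/Tukey.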

The nature of data set [18]: Selective index, ratio of IC50 for mouse L929 cells to IC50 for human HCT116 cells. The procedure, abridged: as §5
A short description of data set [19]: Selective index, ratio of IC50 for chinese hamster V79 cells to IC50 for human PC3 cells. The procedure, abridged: as §5
Data set [20] relates to SF-295. The data set can be described thus: Antiproliferative activity against human SF295 cells after 72 hrs by MTT assay. The data set is classed as functional, cell-based. Particulars: SF-295, 72 h. The procedure, abridged:
as §2

In data set [21] the test system is L929. The data set can be described thus: Induction of oxidative stress in mouse L929 cells assessed as total GSH levels at 5 uM treated 24 hrs post NAC addition measured after 24 hrs by spectrophotometric analysis (reference value: 3.76 +/- 0.51 microg/mg). Type of data set: cell-based. Particulars: l929, 24 h.

Active and inactive are the calls of the source. The rule behind the calls is not given here.

For the compound `CC1(C)OC2=C(C(=O)C(=O)c3ccccc32)C1n1cc(CNC2=[N+]3C(=C(c4ccccc4)c4ccc(Cl)n4[B-]3(F)F)C=C2)nn1` (centres undefined), the IC50 is 14.2 µM in the data set on HCT-116 [1]; 1.96 µM in the data set with SF-295 [2]; 0.68 µM in the data set with SW-620; 0.81 µM in the data set on MDA-MB-435; 0.92 µM with L929 [7]; 0.65 µM in the data set with V79. Also, the IC50 in the data set on HCT-116 [10] stood at 5.28 µM; in the data set with PC-3 [12], 4.47 µM; in the data set with SF-295 [20] it was 0.28 µM. Also, the Activity in the data set on HCT-116 [3] was 3.71 µg/mg; in the data set with PC-3 [5], 2.88 µg/mg; in the data set with SF-295 [6], 2.09 µg/mg; with L929 [8], “Toxic”; in the data set on PC-3 [9], 3.53 µg/mg; in the data set on HCT-116 [11], 1.78 µg/mg. Moreover, the Activity with HCT-116 [13] turned out to be 2.63 µg/mg; in the data set with HCT-116 [15], 2.01 µg/mg; in the data set on SF-295 [16] it was 2.82 µg/mg; in the data set on L929 [21], 3.89 µg/mg. For the same compound, the result in the data set on SF-295 [4] and in the data set on SF-295 [17] was Active. In addition, the figures for the Ratio IC50 in [14], in data set [18] and in data set [19] were 2, 3 and 1.7, respectively.

In general, IC50 refers to the midpoint of a concentration-inhibition curve.
